Screens: PubChem BioAssay, several laboratories
GPR7 antag – antagonists of human GPR7 (neuropeptides B/W receptor 1); P48145; GPR7-expressing cells, fluorescence antagonist assay; inhibition, % at 4.4 µM; actives 1.1% (n = 290,000); in the data active = inhibition above about 16%, passing the limit was not always enough;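 also: cells stimulated with the agonist NPW; 0% = agonist with vehicle and 100% = vehicle without agonist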
Target sequence (P48145 whole entry, looked up): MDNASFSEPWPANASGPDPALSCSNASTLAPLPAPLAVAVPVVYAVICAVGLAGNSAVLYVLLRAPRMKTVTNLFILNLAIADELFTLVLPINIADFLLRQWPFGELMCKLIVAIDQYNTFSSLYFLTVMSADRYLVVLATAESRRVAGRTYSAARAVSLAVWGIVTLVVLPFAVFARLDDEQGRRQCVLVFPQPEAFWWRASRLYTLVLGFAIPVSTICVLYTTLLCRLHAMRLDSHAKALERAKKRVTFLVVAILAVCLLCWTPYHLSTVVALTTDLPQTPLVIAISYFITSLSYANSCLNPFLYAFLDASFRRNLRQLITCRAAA
OX1R antag-1 – blocks the human orexin 1 receptor; O43613; OX1R-expressing cells, FRET antagonist read-out; inhibition, % at 6.6 µM; actives 1.8% (n = 330,000); in the data active = inhibition mostly above about 38%, no sharp cut-off; inactive = mostly below about 40%;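 also: 0% = agonist challenge alone and 100% = reference antagonist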
CHO parental Ca – signal in parental CHO cells, OX1R antagonist counter-screen | parental CHO-K1, ATP-induced calcium, Fluo-8 fluorescence | inhibition, % at 5.6 µM | actives 0.63% (n = 330,000) | AID 463079;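 active = inhibition above that plate's mean sample inhibition plus 3 SD, cut at about 26% in these data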;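 also: 0% = ATP-challenged DMSO wells and 100% = DMSO wells without ATP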
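Measured by: calcium-sensitive Fluo-8 fluorescence / Test system: CHO parental line / Controls: ATP-challenged DMSO wells low, unchallenged DMSO wells high / Measure: % inhibition / Compound: single nominal dose of 5.6 µM per compound / Replicates: single well per compound, no replicates / Reagent: ATP as calcium-mobilizing challenge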
OX1R antag-2 – antagonists of human orexin 1 receptor; O43613; CHO/OX1R cells, Fluo-8 calcium fluorescence, orexin A; inhibition, % at 5 µM; actives 0.43% (n = 330,000); AID 434989;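 active = inhibition above its plate's threshold, mean inhibition of all tested compounds on the plate plus 3 SD, cut at about 37% in these data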;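 also: 0% = orexin A challenge wells and 100% = SB-334867-A antagonist wells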
MPTP block – permeability transition pore inhibition; isolated mouse mitochondria, Ca2+ swelling absorbance, 30 min; inhibition, % at 10 µM; actives 1.4% (n = 360,000);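 active = inhibition of 50% or more, scaled per plate between neutral and stimulator controls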;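 also: 0% = DMSO wells given calcium and 100% = 1 mM EGTA wells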
Rh123 counter – mitochondrial membrane potential, counter-screen | shares compounds with MPTP block | isolated mitochondria, Rhodamine 123 fluorescence | inhibition, % at 10 µM | actives 78% (n = 5,000) | AID 624504; in the data active = inhibition above about 22%;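 also: 0% = DMSO vehicle and 100% = positive control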
MPTP abs DR – dose response confirmation of mitochondrial permeability transition pore inhibitors. IC50, µM. shares compounds with MPTP block. isolated mitochondria swelling, absorbance. AID 651561. actives 58% (n = 780); in the data active = IC50 below about 20 µM
MPTP counter DR – active in counter-screen for permeability transition pore inhibitors | shares compounds with MPTP block | isolated mitochondria counterscreen, fluorescence read-out | IC50, µM | actives 49% (n = 780) | AID 651564; in the data active = IC50 below about 80 µM
Starred values were filed as active, the others as inactive; i = inactive; . = not tested or not shown. Most compounds without a hit are left out; they make up all but 3.8% or so of the library.

SMILES	GPR7 antag	OX1R antag-1	CHO parental Ca	OX1R antag-2	MPTP block	Rh123 counter	others
COC(=O)c1c(NC(=O)C2CCCCC2)sc2c1CC(C)(C)NC2(C)C	4	14	-6	-28	67*	-10	MPTP abs DR=6.2*;MPTP counter DR=>80
CN(C(=O)COC(=O)c1cc(S(=O)(=O)N2CCOCC2)ccc1Cl)C1CCS(=O)(=O)C1 (configuration not stated)	.	14	1	-2	-2	.
CCC1CCc2sc(C(=O)NC3CCN(Cc4ccccc4)CC3)cc2C1 (configuration not stated)	.	9	-12	-4	76*	-5	MPTP abs DR=11*;MPTP counter DR=27*
CCCCCCCCCCCC(=O)c1c(O)cccc1O	-5	13	-6	-1	66*	56*
CCOC(=O)N(CC)OC(=O)Nc1ccc(Cl)cc1	-8	16	-2	17	57*	63*
CN(CCCNC(=O)CCC(=O)N1CCOc2ccc(Cl)cc21)Cc1ccccc1	2	3	-14	-19	0	.
Cc1cc(C)c(S(=O)(=O)Nc2ccc(C(=O)O)cc2)cc1S(=O)(=O)Nc1ccc(C(=O)O)cc1	.	1	-9	-14	-2	.
COc1ccccc1-n1cnc2cc(NS(=O)(=O)c3ccc(Br)cc3)ccc21	-10	37	-2	12	55*	50*
NC(=O)C1CCCN(CC(=O)Nc2ccccc2C(=O)NC2CC2)C1 (configuration not stated)	.	6	-7	-3	-1	.
CN(C)CCCN(C(=O)c1ccc(Br)s1)c1nc2cc3c(cc2s1)OCCO3	.	17	-15	6	76*	-26
CCOC(=O)C1=C[C@@H](C(C)(C)C)N(S(=O)(=O)c2ccc(C)cc2)[C@H]1c1ccc(OC)cc1	.	.	.	.	0	.
O=c1ccc(-c2ccccc2)nn1Cc1ccccc1F	8	.	.	.	0	.
O=C1CSC(=S)N1Cc1ccccc1	.	.	.	.	0	.
Cn1c(=N)n(CC(O)c2cccc3ccccc23)c2ccccc21 (configuration not stated)	20	21	-5	0	90*	5	MPTP abs DR=3.4*;MPTP counter DR=37*
O=C(Nc1nc(-c2ccc(S(=O)(=O)N3CCCC3)cc2)cs1)c1cccs1	0	7	-6	4	-3	.
O=C(N/N=C/c1ccco1)c1cccc([N+](=O)[O-])c1	-10	31	-8	2	-1	.
N#CCCn1nc(-c2ccccc2)cc1Nc1ccccc1NC(=O)C(F)(F)F	2	-2	-2	-3	9	.
c1ccc(-c2csc(Nc3cccnc3)n2)nc1	-5	-1	0	9	-1	.
COc1cc(C2NCC(c3ccc(Cl)cc3Cl)c3c2[nH]c2ccccc32)cc(OC)c1OC (configuration not stated)	3	7	-12	-11	88*	-21	MPTP abs DR=i;MPTP counter DR=>80
Cc1cc(C(=O)NCCc2ccc(S(N)(=O)=O)cc2)no1	-13	34	-16	-16	-1	.
O=C1NCCN(C(=O)CCc2nnc(-c3ccsc3)o2)C1c1ccc(F)cc1 (configuration not stated)	-13	2	4	-7	-1	.
CN1C(=O)CSc2ccc(NC(=O)NCCC3=CCCCC3)cc21	-5	20	-9	-12	75*	78*
COCOc1cccc(CN2CCC2(C)C(=O)Nc2ccc(C)cc2)c1 (configuration not stated)	.	.	.	.	1	.
CN(Cc1ccno1)Cc1cn(Cc2ccccc2)nc1-c1ccc2c(c1)OCO2	-1	17	-7	-30	3	.
O=C(CCNc1ccc(Cc2ccncc2)cc1)c1ccc([N+](=O)[O-])cc1	1	36	-11	-3	75*	68*
SMILES	GPR7 antag	OX1R antag-1	CHO parental Ca	OX1R antag-2	MPTP block	Rh123 counter	others
COc1ccc(-c2cc(C3CCN(c4ccc(C(C)=O)cc4[N+](=O)[O-])CC3)[nH]n2)cc1	6	36	50*	25	84*	81*
O=C(Nc1ccncc1)c1ccc(Cl)c(S(=O)(=O)N2CCc3ccccc32)c1	.	50*	44*	34	58*	91*
COc1ncnc2c1ncn2CCCN1CCN(c2ccccn2)CC1	.	.	.	.	-1	.
Cc1c(Cl)cccc1NC(=S)NNc1ncc(C(F)(F)F)cc1Cl	5	8	1	30	60*	76*
COC(=O)CNC(=O)c1cc(-c2ccncc2)nc2ccc(C)cc12	-10	21	-8	-12	-1	.
C=CCN1C(=O)/C(=C/c2ccc(OC(C)=O)c(OCC)c2[N+](=O)[O-])SC1=S	0	.	.	.	102*	65*
O=C(Nc1nc2ccccc2s1)c1cc2c(s1)-c1ccccc1OC2	9	13	-4	-12	3	.
CCSc1ccc2c(c1)N(CCCN1CCN(C)CC1)c1ccccc1S2	.	3	11	-19	96*	-20
CN(C)CCNc1ncnc2c1cnn2-c1ccc(Cl)cc1	16	17	8	-3	78*	-20	MPTP abs DR=8.4*;MPTP counter DR=>80
COc1ccc(NC(=O)c2cccc(S(=O)(=O)Nc3ccc(Br)cc3)c2)cn1	20	40	6	4	97*	80*
CCOC(=O)C1=C(Nc2ccccc2)CC(C)(O)C(C(=O)OCC)C1c1ccc(Br)cc1 (configuration not stated)	15	25	-30	-37	59*	-4	MPTP abs DR=>100;MPTP counter DR=>80
COc1ccc2sc(N(CCCN(C)C)C(=O)c3ccc(C(=O)c4ccccc4)cc3)nc2c1	.	22	-12	1	80*	-9	MPTP abs DR=14*;MPTP counter DR=64*
Cc1ccc2cccc(S(=O)(=O)Nc3c(C)n(C)n(-c4ccccc4)c3=O)c2n1	-4	5	-3	-15	-1	.
CC(OC(=O)CC1CCCC1)C(=O)Nc1ccc(Cl)cn1 (configuration not stated)	.	24	-9	-8	-1	.
CN(C)S(=O)(=O)c1ccc(C(=O)Nc2nc(-c3cc4ccccc4o3)cs2)cc1	-13	42	4	9	85*	87*
Cc1ccc(NC(=O)CSc2ccccc2NC(=O)c2ccccc2)cc1Cl	-4	23	-11	-8	92*	65*
CC(=O)Nc1ccc(NC(=S)Nc2ccc(Br)cc2)cc1	-5	16	-9	-6	98*	88*
CC(C)CCNc1nc(-c2ccco2)c2c(c1C#N)CCCC2	-6	14	-35	-32	0	.
O=C(NCCN1CCCCCC1)C1CCCN1S(=O)(=O)c1cccc2nsnc12 (configuration not stated)	-4	61	-6	-17	0	.
Cc1c(NC(=O)C2CCCCC2)cc(C(=O)N2CCOCC2)cc1[N+](=O)[O-]	-4	36	5	14	2	.
